Experimental data reported in article PMC9279720 (Acta Pharmaceutica Sinica. B, 2021).

Key:
HCMV ADCREGFP [1] = assay: HCMV replication assay; type: cell-based, Human cytomegalovirus (HCMV); conditions: for SI (selectivity index, CC50/EC50): CC50 (HFF) / EC50 (HCMV); for Antiviral activity/potency in words: concentrations up to 50 μmol/L
Cell viability assay = type: cell-based; conditions: human, HFF cells (no virus)
pUL89-C = biological target: T1, pUL89-C (Human cytomegalovirus, UniProt P16732); assay: In vitro pUL89-C endonuclease assay; type: biochemical, HCMV; conditions: read-out: Endonuclease inhibition (%) at 20 μmol/L
T1 sequence (P16732 418-674 limits assumed): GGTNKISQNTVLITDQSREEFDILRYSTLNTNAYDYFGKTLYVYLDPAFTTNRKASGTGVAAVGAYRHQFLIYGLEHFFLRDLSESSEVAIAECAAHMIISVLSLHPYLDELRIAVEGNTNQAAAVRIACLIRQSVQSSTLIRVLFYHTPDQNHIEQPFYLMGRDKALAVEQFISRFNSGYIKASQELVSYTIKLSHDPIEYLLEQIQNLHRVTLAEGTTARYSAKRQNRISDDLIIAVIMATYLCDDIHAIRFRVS

HFF cells = assay: Cell viability assay; type: cell-based; conditions: for Cytotoxicity in words: HFFs
HCMV ADCREGFP [2] = assay: Time of addition assay; type: cell-based, Human cytomegalovirus (HCMV); conditions: 5 × EC50, added at indicated times post infection
Outline: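 HFFs seeded at 1.75 × 10^4 cells/well, grown 24 h in DMEM/10% FBS/1% P/S, then inoculated at MOI 0.01. Cells were held in DMEM with 5% FBS, 1% P/S and 0.5% DMSO until compound was added. GFP intensity was read after lysis; triplicate-well means were normalized to DMSO.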

HCMV ADCREGFP [3] = assay: Compound withdrawal assay; type: cell-based, Human cytomegalovirus (HCMV); conditions: 5 × EC50, removed at indicated times, read at 168 h
Outline: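 HFFs in DMEM/5% FBS, inoculated with the virus at MOI 0.01 for 2 h before compound or 0.5% DMSO was added. At each withdrawal time, wells were washed twice in PBS and refed with 0.5% DMSO medium. Cells were lysed in Tris/DTT/Triton buffer and GFP read at ex/em 495/515 nm. Triplicate-well means.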

[4] = Plasma stability assay, human plasma; type: in vitro ADME; conditions: for half-life at 1 μmol/L: human, plasma, pH 7.4; for Plasma stability in words: species not told apart in the sentence (human and mouse in Table 3)
Outline: (§1)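 Test compound (1 μmol/L final) incubated at 37 °C in human or CD-1 mouse plasma diluted to 80% with 0.1 mol/L potassium phosphate, pH 7.4. Aliquots taken at time points up to […], quenched with acetonitrile/0.1% formic acid and centrifuged at 4 °C. Percent remaining and half-life determined by LC/MS/MS.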

[5] = Plasma stability assay, mouse plasma; type: in vitro ADME, mouse (CD-1); conditions: CD-1, mouse, pH 7.4
Outline: as §1

[6] = Microsomal stability assay, human liver microsomes; type: in vitro ADME; conditions: for half-life at 1 μmol/L: human, liver microsomes, pH 7.4; for Microsomal stability in words: species not told apart in the sentence (human and mouse in Table 3)
Outline: (§2)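 Test compound (1 μmol/L final) incubated at 37 °C with liver microsomes (human or CD-1 mouse; 0.5 mg/mL protein) and 1 mmol/L MgCl2 in 0.1 mol/L potassium phosphate, pH 7.4. Reaction started with NADPH (1 mmol/L final); a no-NADPH control and a verapamil positive control were run alongside. Samples taken up to 60 min and quenched in acetonitrile/0.1% formic acid. Half-life determined by LC/MS/MS.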

[7] = Microsomal stability assay, mouse liver microsomes; type: in vitro ADME; conditions: CD-1, mouse, pH 7.4
Outline: as §2

[8] = Parallel artificial membrane permeability assay; type: in vitro ADME; conditions: for Papp at 5 h, 2 μmol/L: PAMPA
Outline: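 Pre-coated lipid PAMPA plate system. Donor wells held test compound at 2 μmol/L in DPBS; acceptor wells held blank DPBS. Incubated 5 h at 25 °C without agitation. Donor and acceptor concentrations measured by LC/MS/MS. Pe calculated from an equilibrium-concentration equation (filter area 0.3 cm2). Compounds classed as high or low permeability at a cutoff of 1.5 × 10−6 cm/s.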

Row | SMILES | SI (selectivity index, CC50/EC50) (HCMV ADCREGFP [1]) | CC50 at 168 h (Cell viability assay) | inhibition at 20 µM (pUL89-C) | other results
1 | Nc1nc(O)c2ncn(COC(CO)CO)c2n1 [Compound 1, ganciclovir, reference compound] | >50 | > 50 µM |  | 
2 | O=C(NCc1ccc(F)cc1)c1cn(Cc2ccc(F)cc2)cc(O)c1=O [Compound 8b] | 8.2 | 6.4 ± 3.7 µM | 7% | 
3 | O=C(NCc1ccccc1)c1cn(Cc2ccc(F)cc2)cc(O)c1=O [Compound 8d] | 4.7 | 7.1 ± 6.4 µM | 9% | 
4 | O=C(NCc1ccccc1F)c1cn(Cc2ccc(F)cc2)cc(O)c1=O [Compound 8e] | 3.6 | 5.8 ± 2.1 µM | 6% | 
5 | O=C(NCc1cccc(F)c1)c1cn(Cc2ccc(F)cc2)cc(O)c1=O [Compound 8f] | 4.0 | 3.9 ± 1.8 µM | 7% | 
6 | O=C(NCc1ccc(Cl)cc1F)c1cn(Cc2ccc(F)cc2)cc(O)c1=O [Compound 8k] | 4.4 | 2.4 ± 0.07 µM | 14% | 
7 | O=C(NCc1ccc(F)c(Cl)c1)c1cn(Cc2ccc(F)cc2)cc(O)c1=O [Compound 8n] | 6.3 | 3.9 ± 2.3 µM | 5% | 
8 | O=C(NCc1c(F)cccc1Cl)c1cn(Cc2ccc(F)cc2)cc(O)c1=O [Compound 8p] |  |  | 5% | viability at 168 h, 50 μmol/L (Cell viability assay): ~50%; Cytotoxicity in words (HFF cells): cytostatic but not a cytotoxic effect; Metabolic activity compared to DMSO (MTS assay) (HFF cells; across all compound concentrations 0.2–50 μmol/L): approximately 50%
9 | O=C(NCc1ccc(Br)cc1F)c1cn(Cc2ccc(F)cc2)cc(O)c1=O [Compound 8q] | >41 | > 25 µM | 9% | 
10 | N#Cc1ccc(CNC(=O)c2cn(Cc3ccc(F)cc3)cc(O)c2=O)c(F)c1 [Compound 8r] | >42 | > 50 µM | 5% | 
11 | Cc1cc(CNC(=O)c2cn(Cc3ccc(F)cc3)cc(O)c2=O)ccc1F [Compound 8s] | 10 | 10 ± 5.4 µM | 6% | 
12 | O=C(NCc1ccc(C(F)(F)F)cc1F)c1cn(Cc2ccc(F)cc2)cc(O)c1=O [Compound 8u] | >46 | > 25 µM | 3% | 
13 | O=C(NCc1cc(F)c(F)cc1F)c1cn(Cc2ccc(F)cc2)cc(O)c1=O [Compound 8v] | 8.1 | 5.7 ± 2 µM | 5% | 
14 | O=C(Nc1ccc(F)cc1)c1cn(Cc2ccc(F)cc2)cc(O)c1=O [Compound 9b] | 6.4 | 5.6 ± 1.3 µM | 9% | 
15 | CC1(C)OB(c2ccc(NC(=O)c3cn(Cc4ccc(F)cc4)cc(O)c3=O)cc2)OC1(C)C [Compound 9c] | >17 | > 50 µM | 7% | Antiviral activity/potency in words (HCMV ADCREGFP [1]): decreased potency; Cytotoxicity in words (HFF cells): no cytotoxicity
16 | CC(NC(=O)c1cn(Cc2ccc(F)cc2)cc(O)c1=O)c1ccc(F)cc1F (centres unmarked) [Compound 10] | >94 | > 50 µM | 5% | 
17 | CN(Cc1ccc(F)cc1F)C(=O)c1cn(Cc2ccc(F)cc2)cc(O)c1=O [Compound 11] | 8.6 | 12 ± 4.9 µM | 6% | 
18 | O=C(NCCc1ccc(F)cc1F)c1cn(Cc2ccc(F)cc2)cc(O)c1=O [Compound 12] | >116 | > 50 µM | 10% | Time of addition, result in words (HCMV ADCREGFP [2]): inhibit viral replication at a stage between when GCV and LTV are active; Compound withdrawal, result in words (HCMV ADCREGFP [3]): inhibit a step in viral replication between LTV and GCV; half-life at 1 μmol/L [4]: > 24 h; Plasma stability in words [4]: excellent; half-life at 1 μmol/L [5]: > 24 h; half-life at 1 μmol/L [6]: 0.668 ± 0.03 h; Microsomal stability in words [6]: good; half-life at 1 μmol/L [7]: 0.433 ± 0.0167 h; PAMPA permeability class [8]: high permeability; Papp at 5 h, 2 μmol/L [8]: 4.5 ± 0.9 ×10⁻⁶ cm/s
19 | O=C(NCc1ccc(F)cc1F)c1cn(Cc2ccccc2)cc(O)c1=O [Compound 13] | >50 | > 50 µM | 6% | Time of addition, result in words (HCMV ADCREGFP [2]): active similar to, or possibly later than, LTV; Compound withdrawal, result in words (HCMV ADCREGFP [3]): viral replication recovered similarly to GCV; half-life at 1 μmol/L [4]: > 24 h; Plasma stability in words [4]: excellent; half-life at 1 μmol/L [5]: > 24 h; half-life at 1 μmol/L [6]: 1.7 ± 0.197 h; Microsomal stability in words [6]: good; half-life at 1 μmol/L [7]: 0.895 ± 0.00667 h; PAMPA permeability class [8]: high permeability; Papp at 5 h, 2 μmol/L [8]: 9.1 ± 1.1 ×10⁻⁶ cm/s
20 | O=C(NCc1ccc(F)cc1F)c1cn(C2CC2)cc(O)c1=O [Compound 14] | >5.2 | > 25 µM | 7% | 
21 | O=C(NCc1ccc(F)cc1F)c1c[nH]cc(O)c1=O [Compound 15] | >6.3 | > 50 µM | 7% | 
22 | O=C(NCc1ccc(F)cc1F)c1cn(Cc2ccc(F)cc2)ccc1=O [Compound 17] | >7.6 | > 50 µM | 5% | 
23 | CCOC(=O)c1cn(Cc2ccc(F)cc2)ccc1=O [Compound 42] |  | > 50 µM | 7% | Antiviral activity/potency in words (HCMV ADCREGFP [1]): no antiviral activity
24 | COc1cccc(N2CCN(C3=Nc4c(F)cccc4[C@H](CC(=O)O)N3c3cc(C(F)(F)F)ccc3OC)CC2)c1 [LTV, letermovir, reference compound] |  |  |  | Compound withdrawal, result in words (HCMV ADCREGFP [3]): the viral infection rebounded quickly compared to GCV
